Each structure is given as a SMILES string. Values after ≈ are worked out from the molar mass of the structure shown. Numbered stars: 1 amine (or outer) side, 2 acyl side, 3 side chain; on linkers, the order of the positions; unused ones are H or OH. Bridge positions count the residues as written; N and C are the ends. Square brackets hold non-standard residues; d marks the D form. Peptide text beside a SMILES is read from it. * marks the point of attachment. hTyr(3S-OH,4S-OH,3'-OSO3H) = N[C@H](C(=O)O)[C@H](O)[C@@H](O)c1ccc(O)c(OS(=O)(=O)O)c1; pTerphenylCO(4''-OnC5H11) = CCCCCOc1ccc(-c2ccc(-c3ccc(C(=O)*)cc3)cc2)cc1; Orn(4R-OH,5R-OH) = O=C([C@H](C[C@@H](O)[C@@H](O)N[*:3])N[*:1])[*:2]; hTyr(3S-OH,4S-OH) = N[C@H](C(=O)O)[C@H](O)[C@@H](O)c1ccc(O)cc1; Pro(3S-OH,4S-Me) = C[C@H]1CN[C@H](C(=O)O)[C@H]1O; X1 = CCCCCOc1ccc(-c2cc(-c3ccc(C(=O)*)cc3)no2)cc1; Gln(3R-OH) = NC(=O)C[C@@H](O)[C@H](N)C(=O)O; Hyp = O=C(O)[C@@H]1C[C@@H](O)CN1 Some results are limits rather than exact numbers.

Experiment [1] concerns Nakaseomyces glabratus. The experiment is described as follows: Antifungal activity against Candida glabrata CG-C2 harboring FKS1 T1885C mutant gene. Format: functional. The method in brief:
(§1)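 Whole-cell MIC testing of clinical isolates alongside reference strains. Each MIC is the geometric mean of three repetitions.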

Experiment [2] can be described thus: Inhibition of Candida glabrata CG-C2 FKS1 T1885C mutant. Also on record: species or system Nakaseomyces glabratus. The method in brief:
(§2)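 1,3-β-d-glucan synthase complexes were isolated from each strain and titrated against echinocandin to generate inhibition curves. IC50 was taken from the inhibition kinetics and given as the arithmetic mean of three repetitions.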

Experiment [3] is described as follows: Inhibition of Candida albicans ATCC 90028 wild type FKS. An outline of the steps: as §2
Experiment [4] in a line: Inhibition of Candida albicans 177 FKS1 T1922C mutant. An outline of the steps:
as §2

Experiment [5] has as its system Nakaseomyces glabratus. The experiment is described as follows: Antifungal activity against Candida glabrata CG-C3 harboring FKS2 T1987C mutant gene. Format: functional. The method in brief: as §1
In experiment [6] the test system is Candida albicans. The experiment is described as follows: Antifungal activity against Candida albicans 205 harboring FKS1 T1933C mutant gene. It is filed as functional. An outline of the steps: as §1
The subject of experiment [7] is Candida tropicalis. The experiment is described as follows: Antifungal activity against wild type Candida tropicalis ATCC 750. It is filed as functional. An outline of the steps: as §1
The nature of experiment [8]: Inhibition of Candida tropicalis CT-C1 FKS1 T227C mutant. An outline of the steps: as §2
A short description of experiment [9]: Inhibition of Candida tropicalis ATCC 750 wild type FKS. The method in brief: as §2
For experiment [10], the system named is Candida albicans. The experiment is described as follows: Antifungal activity against wild type Candida albicans ATCC 90028. Format: functional. The method in brief: as §1
For experiment [11], the system named is Candida albicans. The experiment is described as follows: Antifungal activity against Candida albicans 177 harboring FKS1 T1922C mutant gene. Format: functional. An outline of the steps: as §1
The nature of experiment [12]: Inhibition of Candida glabrata CG-C3 FKS2 T1987C mutant. Also on record: species or system Nakaseomyces glabratus. The method in brief: as §2
Experiment [13] can be described thus: Inhibition of Candida albicans 205 FKS1 T1933C mutant. An outline of the steps:
as §2

Experiment [14] in a line: Inhibition of Candida glabrata CG-C3 FKS.
In experiment [15] the test system is Candida tropicalis. The experiment is described as follows: Antifungal activity against Candida tropicalis CT-C1 harboring FKS1 T227C mutant gene. Format: functional. The method in brief:
as §1

Experiment [16] is described as follows: Inhibition of Candida glabrata CG-C2 FKS.
Experiment [17] concerns Nakaseomyces glabratus. The experiment is described as follows: Antifungal activity against wild type Candida glabrata ATCC 90030. Format: functional. The method in brief: (§3)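 MIC by broth dilution. The reported value is the geometric mean of three repetitions. Clinical isolates were tested alongside reference strains C. glabrata ATCC 90030, C. tropicalis ATCC 750, C. albicans ATCC 90028, 205 and 177.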

Experiment [18] is described as follows: Inhibition of Candida glabrata ATCC 90030 wild type FKS. The arrangement: species or system Nakaseomyces glabratus. The method in brief: as §2
Experiment [19] in a line: Inhibition of Candida tropicalis CT-C1 FKS.
In experiment [20] the test system is Nakaseomyces glabratus. The experiment is described as follows: Antifungal activity against Candida glabrata clinical isolate by broth dilution assay. Format: functional. The method in brief:
as §3

The subject of experiment [21] is Nakaseomyces glabratus. The experiment is described as follows: Antifungal activity against Candida glabrata clinical isolate assessed as percent isolates by broth dilution assay.
Experiment [22] relates to Candida tropicalis. The experiment is described as follows: Antifungal activity against Candida tropicalis clinical isolate by broth dilution assay. Format: functional. The method in brief:
as §3
A general note: In broth dilution the organism is exposed to a series of concentrations in liquid medium.

The subject of experiment [23] is Candida tropicalis. The experiment is described as follows: Antifungal activity against Candida tropicalis clinical isolate assessed as percent isolates by broth dilution assay.

With `CCCCCOc1ccc(-c2ccc(-c3ccc(C(=O)N[C@H]4C[C@@H](O)[C@@H](O)NC(=O)[C@@H]5[C@@H](O)[C@@H](C)CN5C(=O)[C@H]([C@@H](C)O)NC(=O)[C@H]([C@H](O)[C@@H](O)c5ccc(O)cc5)NC(=O)[C@@H]5C[C@@H](O)CN5C(=O)[C@H]([C@@H](C)O)NC4=O)cc3)cc2)cc1` [ANIDULAFUNGIN] ({pTerphenylCO(4''-OnC5H11)}-[Orn(4R-OH,5R-OH)]T[Hyp][hTyr(3S-OH,4S-OH)]T[Pro(3S-OH,4S-Me)]; lactam 1-C), the MIC (usually the least concentration at which growth counts as inhibited) stood at 4 µg/mL (≈ 3.51 µM) in the experiment on Nakaseomyces glabratus [1]; 8 µg/mL (≈ 7.02 µM) with Nakaseomyces glabratus [5]; 1.33 µg/mL (≈ 1.17 µM) in the experiment on Candida albicans [6]; 0.06 µg/mL (≈ 0.0526 µM) in the experiment with Candida tropicalis [7]; 0.03 µg/mL (≈ 0.0263 µM) in the experiment on Candida albicans [10]; 0.83 µg/mL (≈ 0.728 µM) with Candida albicans [11]. Further, the MIC against Candida tropicalis [15] was 1 µg/mL (≈ 0.877 µM); against Nakaseomyces glabratus [17], under 0.03 µg/mL. Moreover, the IC50 – broadly, the midpoint of a concentration-inhibition curve – amounted to 12.778 µg/mL (≈ 11.2 µM) in [2]; 0.0005 µg/mL (≈ 0.000438 µM) in [3]; 1.091 µg/mL (≈ 0.957 µM) in experiment [4]; 0.06128 µg/mL (≈ 0.0537 µM) in [8]; 0.00233 µg/mL (≈ 0.00204 µM) in experiment [9]; 16.882 µg/mL (≈ 14.8 µM) in experiment [12]. Also, the IC50 in experiment [13] is 0.2454 µg/mL (≈ 0.215 µM); in experiment [14], 13.29 µg/mL (≈ 11.7 µM); in experiment [16], 14.26 µg/mL (≈ 12.5 µM).
Consider `CCCCCOc1ccc(-c2cc(-c3ccc(C(=O)N[C@H]4C[C@@H](O)[C@@H](O)NC(=O)[C@@H]5[C@@H](O)[C@@H](C)CN5C(=O)[C@H]([C@H](O)CC(N)=O)NC(=O)[C@H]([C@H](O)[C@@H](O)c5ccc(O)c(OS(=O)(=O)O)c5)NC(=O)[C@@H]5C[C@@H](O)CN5C(=O)[C@H]([C@@H](C)O)NC4=O)cc3)no2)cc1` [MICAFUNGIN] (X1-[Orn(4R-OH,5R-OH)]T[Hyp][hTyr(3S-OH,4S-OH,3'-OSO3H)][Gln(3R-OH)][Pro(3S-OH,4S-Me)]; lactam 1-C), for which the MIC against Nakaseomyces glabratus [1] is 2 µg/mL (≈ 1.57 µM); against Nakaseomyces glabratus [5] it was over 16 µg/mL; in the experiment on Candida albicans [6] it was 4 µg/mL (≈ 3.15 µM); against Candida tropicalis [7] it was 0.06 µg/mL (≈ 0.0472 µM); in the experiment with Candida albicans [10], 0.03 µg/mL (≈ 0.0236 µM); in the experiment on Candida albicans [11], 1 µg/mL (≈ 0.787 µM). The MIC was found to be 1 µg/mL (≈ 0.787 µM) against Candida tropicalis [15] and 0.03 µg/mL (≈ 0.0236 µM) in the experiment with Nakaseomyces glabratus [17]. In addition, the IC50 in [18] was 0.00071 µg/mL (≈ 0.000559 µM); in [2], 15.144 µg/mL (≈ 11.9 µM); in experiment [3] it was 0.0188 µg/mL (≈ 0.0148 µM); in [4], 1.435 µg/mL (≈ 1.13 µM); in experiment [8], 0.4059 µg/mL (≈ 0.32 µM); in experiment [9], 0.007545 µg/mL (≈ 0.00594 µM). Also, the IC50 in experiment [12] worked out at 11.422 µg/mL (≈ 8.99 µM); in experiment [13] it was 1.088 µg/mL (≈ 0.856 µM); in [19] it was 0.4014 µg/mL (≈ 0.316 µM).
As for `CC[C@H](C)C[C@H](C)CCCCCCCCC(=O)N[C@H]1C[C@@H](O)[C@@H](NCCN)NC(=O)[C@@H]2[C@@H](O)CCN2C(=O)[C@H]([C@H](O)CCN)NC(=O)[C@H]([C@H](O)[C@@H](O)c2ccc(O)cc2)NC(=O)[C@@H]2C[C@@H](O)CN2C(=O)[C@H]([C@@H](C)O)NC1=O` [CASPOFUNGIN], the MIC in the experiment on Nakaseomyces glabratus [1] was 8 µg/mL (≈ 7.32 µM); in the experiment on Nakaseomyces glabratus [20] it was at least 2 µg/mL; against Nakaseomyces glabratus [5], over 16 µg/mL; with Candida albicans [6], 8 µg/mL (≈ 7.32 µM); in the experiment on Candida tropicalis [7] it was 0.25 µg/mL (≈ 0.229 µM); against Candida tropicalis [22] it was at least 2 µg/mL. Also, the MIC against Candida albicans [10] amounted to 0.12 µg/mL (≈ 0.11 µM); against Candida albicans [11], 4 µg/mL (≈ 3.66 µM); against Candida tropicalis [15], 4 µg/mL (≈ 3.66 µM); with Nakaseomyces glabratus [17], 0.03 µg/mL (≈ 0.0274 µM). For the same compound, the IC50 was 0.00192 µg/mL (≈ 0.00176 µM) in [18]; 12.778 µg/mL (≈ 11.7 µM) in experiment [2]; 0.0005 µg/mL (≈ 0.000457 µM) in experiment [3]; 1.091 µg/mL (≈ 0.998 µM) in experiment [4]; 0.06128 µg/mL (≈ 0.056 µM) in experiment [8]; 0.00233 µg/mL (≈ 0.00213 µM) in experiment [9]. For the same compound, the half-maximal inhibitory concentration (IC50) in experiment [12] turned out to be 16.882 µg/mL (≈ 15.4 µM); in experiment [13], 0.2454 µg/mL (≈ 0.224 µM). Moreover, the Activity in the experiment with Nakaseomyces glabratus [21] worked out at 2.2%; in the experiment on Candida tropicalis [23] it was 5.8%.

The values above are taken from ChEMBL document CHEMBL1255422, “Novel FKS mutations associated with echinocandin resistance in Candida species” (Antimicrob Agents Chemother, 2010).
